In ChEMBL document CHEMBL1154946, “Synthetic atpenin analogs: Potent mitochondrial inhibitors of mammalian and fungal succinate-ubiquinone oxidoreductase” (Bioorg Med Chem Lett, 2010):
Calls of active or inactive are those of the source. The calls are words filed in the database; no cut-off is given here.

Assays:
[1] = Inhibition of bovine heart sub-mitochondrial membrane SQR assessed as ubiquinol-dependent reduction of DCIP after 10 mins by spectrophotometry; design: species or system Bos taurus
Procedure, shortened: (§1)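 Complex II (SQR) activity in sub-mitochondrial membranes from bovine heart or Septoria nodorum, run in plate format. 20 mM succinate serves as electron donor, with decyl ubiquinone as acceptor and DCIP as terminal dye acceptor. The reaction is started by adding succinate and runs 10 min. Read-out is spectrophotometric, giving IC50.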

[2] = Inhibition of Septoria nodorum sub-mitochondrial membrane SQR assessed as ubiquinol-dependent reduction of DCIP after 10 mins by spectrophotometry; design: species or system Parastagonospora nodorum; procedure, shortened: as §1
Parastagonospora nodorum [3] = assay: Antifungal activity against Septoria nodorum at 200 ppm; type: functional, organism-based
Parastagonospora nodorum [4] = assay: Antifungal activity against Septoria nodorum at 200 ppm by whole plant assay; type: functional, organism-based

IC50 [1] | IC50 [2] | SMILES | Activity (Parastagonospora nodorum [3]) | Activity (Parastagonospora nodorum [4])
6560 nM | > 30000 nM | COc1[nH]cc(C(=O)c2cccc(Cl)c2)c(=O)c1OC | inactive | inactive
1270 nM | 1940 nM | COc1[nH]c(Br)c(C(=O)c2ccc(Cl)cc2)c(=O)c1OC | inactive | inactive
795 nM | 2750 nM | COc1[nH]cc(C(=O)c2ccc(-c3ccccc3)cc2)c(=O)c1OC | inactive | inactive
13800 nM | 14000 nM | COc1[nH]c(C)c(C(=O)c2ccc(Cl)cc2)c(=O)c1OC | inactive | inactive
3 nM | 4 nM | CCCCCCCCCC(C)C(=O)c1c(O)nc(OC)c(OC)c1O (stereo not drawn) | inactive | inactive
> 30000 nM | > 30000 nM | COc1ccc(C(=O)c2c[nH]c(OC)c(OC)c2=O)cc1 | inactive | inactive
492 nM | 4080 nM | COc1[nH]cc(C(=O)c2ccc(Oc3ccccc3)cc2)c(=O)c1OC | inactive | inactive
454 nM | 2980 nM | COc1[nH]cc(C(=O)c2cccc(Oc3ccccc3)c2)c(=O)c1OC | inactive | inactive
8 nM | 24 nM | COc1nc(O)c(C(=O)C(C)Cc2ccc(C(C)(C)C)cc2)c(O)c1OC (stereo not drawn) | inactive | inactive
> 30000 nM | > 30000 nM | COc1[nH]cc(C(=O)c2ccccc2Oc2ccccc2)c(=O)c1OC | inactive | inactive
8 nM | 299 nM | COc1nc(O)c(C(=O)C(C)c2ccccc2)c(O)c1OC (stereo not drawn) | inactive | inactive
> 30000 nM | > 30000 nM | CCC(C)C(=O)c1c[nH]c(OC)c(OC)c1=O (stereo not drawn) | inactive | inactive
> 30000 nM | > 30000 nM | COc1[nH]cc(C(=O)c2ccccc2Cl)c(=O)c1OC | inactive | inactive
12800 nM | 20700 nM | COc1[nH]cc(C(=O)c2ccc3ccccc3c2)c(=O)c1OC | inactive | inactive
112 nM | 2330 nM | COc1nc(O)c(C(=O)c2cccc(Oc3ccccc3)c2)c(O)c1OC | inactive | inactive
3400 nM | 26700 nM | COc1[nH]cc(C(=O)c2ccc(Cl)cc2)c(=O)c1OC | inactive | inactive
127 nM | 1780 nM | COc1nc(O)c(C(=O)C2CCCCC2)c(O)c1OC | inactive | inactive
> 30000 nM | > 30000 nM | COc1nc(OS(C)(=O)=O)c(C(=O)c2ccc(Cl)cc2)c(OS(C)(=O)=O)c1OC | inactive | inactive
5 nM | 51 nM | COc1nc(O)c(C(=O)C(C)CCC=C(C)C)c(O)c1OC (stereo not drawn) | inactive | inactive
96 nM | 2580 nM | CCC(C)C(=O)c1c(O)nc(OC)c(OC)c1O (stereo not drawn) | inactive | inactive
> 30000 nM | > 30000 nM | COc1nc(OC(C)=O)c(C(=O)c2ccc(Cl)cc2)c(OC(C)=O)c1OC | inactive | inactive
630 nM | > 30000 nM | COc1nc(O)c(C(=O)C(c2ccccc2)c2ccccc2)c(O)c1OC | inactive | inactive
> 30000 nM | > 30000 nM | COc1[nH]c(OC)c(C(=O)c2ccc(Cl)cc2)c(=O)c1OC | inactive | inactive
125 nM | 234 nM | CCCCC(CC)C(=O)c1c(O)nc(OC)c(OC)c1O (stereo not drawn) | inactive | inactive
326 nM | > 30000 nM | COc1nc(O)c(C(=O)c2ccc(Cl)cc2)c(O)c1OC | inactive | inactive

SMILES | IC50 [1] | IC50 [2] | Activity (Parastagonospora nodorum [3]) | Activity (Parastagonospora nodorum [4])
O=C(Nc1ccccc1-c1ccc(Cl)cc1)c1cccnc1Cl [BOSCALID] | 1790 nM | 245 nM | – | –
COc1[nH]c(=O)c(C(=O)[C@@H](C)C[C@H](C)[C@@H](Cl)CCl)c(O)c1OC [ATPENIN A5] | 4 nM | 11 nM | – | –
CCCCC(C)C(=O)c1c(O)nc(OC)c(OC)c1O (stereo not drawn) | 20 nM | 122 nM | inactive | inactive
